Screening data: PubChem BioAssay, several laboratories
TLR4-MyD88 BLA – inhibitors of human TLR4-MyD88 binding; O00206+Q99836; HeLa CL3-4 TLR4/MyD88 BLA complementation, FRET ratio; inhibition, % at 8.4 µM; 200,000 compounds, 0.18% hits; in the data active means inhibition above about 25%;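 further: 0% = vehicle and 100% = reference inhibitor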
Target sequence (O00206 whole entry, looked up): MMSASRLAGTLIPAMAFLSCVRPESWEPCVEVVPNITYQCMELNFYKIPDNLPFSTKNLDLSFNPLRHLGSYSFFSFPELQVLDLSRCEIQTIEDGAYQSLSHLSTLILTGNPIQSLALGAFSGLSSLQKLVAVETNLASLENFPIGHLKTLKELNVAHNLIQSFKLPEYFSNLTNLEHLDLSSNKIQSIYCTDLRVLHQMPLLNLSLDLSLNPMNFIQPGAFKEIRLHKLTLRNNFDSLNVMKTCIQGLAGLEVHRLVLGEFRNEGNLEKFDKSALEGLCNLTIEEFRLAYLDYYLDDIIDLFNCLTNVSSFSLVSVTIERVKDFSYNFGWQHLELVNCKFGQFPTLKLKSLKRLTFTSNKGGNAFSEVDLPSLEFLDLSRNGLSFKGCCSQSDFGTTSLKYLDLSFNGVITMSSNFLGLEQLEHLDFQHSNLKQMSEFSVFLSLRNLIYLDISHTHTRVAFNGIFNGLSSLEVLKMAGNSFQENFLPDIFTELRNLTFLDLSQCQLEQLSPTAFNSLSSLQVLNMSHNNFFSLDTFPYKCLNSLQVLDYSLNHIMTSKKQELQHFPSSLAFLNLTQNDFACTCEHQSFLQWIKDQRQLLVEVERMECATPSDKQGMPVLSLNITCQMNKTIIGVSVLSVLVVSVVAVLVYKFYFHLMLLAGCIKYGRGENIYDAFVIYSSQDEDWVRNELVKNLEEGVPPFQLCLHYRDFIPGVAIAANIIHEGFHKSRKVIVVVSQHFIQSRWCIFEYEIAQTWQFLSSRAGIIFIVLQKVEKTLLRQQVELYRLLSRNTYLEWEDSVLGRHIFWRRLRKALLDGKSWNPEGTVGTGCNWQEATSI
Target sequence (Q99836 whole entry, looked up): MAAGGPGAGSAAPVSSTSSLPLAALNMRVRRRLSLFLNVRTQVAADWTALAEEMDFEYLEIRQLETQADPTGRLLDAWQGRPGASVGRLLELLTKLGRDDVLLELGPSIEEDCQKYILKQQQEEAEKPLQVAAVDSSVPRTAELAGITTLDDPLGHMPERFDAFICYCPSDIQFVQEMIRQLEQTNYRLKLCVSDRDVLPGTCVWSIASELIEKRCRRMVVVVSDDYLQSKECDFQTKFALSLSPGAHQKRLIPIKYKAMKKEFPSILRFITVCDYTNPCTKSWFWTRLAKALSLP
NOD2-RIPK2 inh – NOD2-RIPK2 protein interaction inhibition. CHO BLA complementation NOD2-RIPK2, CCF4 ratio. AID 624267. inhibition, % at 4.98 µM. 360,000 compounds, 0.38% hits; in the data active means inhibition above about 21%;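 further: 0% = vehicle only and 100% = reference blocker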
MC4R antagonist – antagonists of human melanocortin 4 receptor (MC4R); inhibition, % at 6.5 µM; MC4R-expressing cells, MTII-stimulated cAMP, LANCE TR-FRET; AID 540295; 360,000 compounds, 0.48% hits;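 active means inhibition above its plate's cutoff, the mean of tested wells on that plate plus 3 SD, cut at about 29% in these data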;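 further: 0% = Melanotan II alone and 100% = Melanotan II plus saturating MCL0020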
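Assay system: U2OS cells stably expressing human melanocortin 4 receptor (MC4R) / Dosing: 6.5 µM / Timing: compound 30 min, challenge 1 h, detection 1 h / Measured by: Eu-cAMP/anti-cAMP TR-FRET, emission 671 nm / Replicates: singlicate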
beta cell repl – MIN6 beta-cell proliferation induction; MIN6 cells proliferation, ATPlite luminescence, 48 h; cells starved in 0.2% serum; 100% = growth in 10% serum; AID 2380; 330,000 compounds, 0.29% hits; proliferation, % at 10 µM;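 active means compounds whose signal lies at least 3.5 SD above the mean of all wells on their plate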;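 further: 0% = DMSO-treated cells in low-serum medium and 100% = 10% serum control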
MC4R ag barr – human MC4R agonism via beta-arrestin; U2OS MC4R beta-arrestin complementation, luminescence; percent of melanotan II response, DMSO zero; 360,000 compounds, 0.98% hits; activation, % at 8.9 µM; P32245;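 active means activation above a per-plate cutoff, the mean activation of sample wells on that plate plus 3 SD, cut at about 8% in these data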
TLR9-MyD88 inh – inhibitors of human TLR9-MyD88 binding; inhibition, % at 4.98 µM; CHO BLA complementation TLR9-MyD88, CCF4 FRET ratio; AID 504734; Q9NR96+Q99836; 340,000 compounds, 0.21% hits;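 active means inhibition above the mean over all tested compounds plus 3 SD, cut at about 21% in these data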;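 further: 0% = DMSO only wells and 100% = clavulanate BLA inhibitor control wells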
cAMP nonselect – nonselective cAMP signaling inhibitor, MC4R antagonist counter-screen | shares compounds with MC4R antagonist | parental U2OS, forskolin cAMP, LANCE TR-FRET | inhibition, % at 6.5 µM | 1,600 compounds, 26% hits | AID 602193;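 active means mean inhibition over triplicates above the low-control well mean plus 3 SD, set per campaign, cut at about 13% in these data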;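 further: signal is single emission at 671 nm which falls as cellular cAMP rises; 0% = forskolin-stimulated wells and 100% = buffer without forskolin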
MC4R cAMP antag – human MC4R cAMP antagonism confirmation; shares compounds with MC4R antagonist; AID 602195; MC4R-expressing cells, MTII-stimulated cAMP, TR-FRET; 1,600 compounds, 27% hits; inhibition, % at 6.5 µM; in the data active means inhibition above about 29%;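 further: 0% = agonist stimulated wells alone and 100% = agonist stimulated wells plus saturating reference antagonist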
Starred values were filed as active, the others as inactive; · = no result given. This is a sample that favours compounds with a hit; in the whole collection about 2.1% have one here.

SMILES | TLR4-MyD88 BLA | NOD2-RIPK2 inh | MC4R antagonist | beta cell repl | MC4R ag barr | TLR9-MyD88 inh | cAMP nonselect | MC4R cAMP antag
Cc1c(N=C2SCC(=O)N2/N=C\c2ccc(Br)cc2)c(=O)n(-c2ccccc2)n1C | -4.0 | 3.3 | 31.1* | -1.8 | -0.3 | -0.3 | -3.7 | -22.2
COc1ccc(N2CCN(C(c3cccs3)C(C)NC(=O)c3ccc4c(c3)OCO4)CC2)cc1 (centres undefined) | -10.9 | -4.2 | 34.5* | -2.8 | 1.4 | -9.9 | -3.3 | -9.6
CCOC(=O)c1c(C)[nH]c(C)c1C(=O)COC(=O)c1cccc(S(=O)(=O)N(CC)CC)c1 | -8.9 | 3.4 | -0.6 | 2.3 | -2.6 | 7.9 | · | ·
Nc1nc(Cl)c(C=O)c(N2CCCCC2)n1 | 22.1 | 2.3 | 36.6* | -4.3 | -2.0 | -4.1 | 19.8* | 28.4
CN(C)c1ccc(C(=O)/C=C/c2ccc(Br)cc2)cc1 | 3.7 | -10.8 | 10.2 | -2.8 | -0.9 | -6.2 | · | ·
COC(=O)c1c(NC(=O)C2COc3ccccc3O2)sc2c1CCN(C(=O)OC)C2 (centres undefined) | · | 1.9 | 31.1* | · | 1.4 | -3.2 | 1.6 | 26.4
O=C(NS(=O)(=O)Nc1ccc(Br)cn1)c1c[nH]c2ccccc12 | · | 7.8 | 0.7 | -4.7 | -3.9 | -1.2 | · | ·
Cc1nc(C(=O)Nc2cc(F)cc(Cl)c2)sc1C1(C)CC(c2ccccc2)=NO1 (centres undefined) | · | -3.0 | 3.5 | -2.0 | 0.0 | 2.2 | · | ·
CC(C)c1ccc(NC(=O)[C@H]2CSCN2C(=O)[C@@H]2CCC(=O)N2)cc1 | · | -15.4 | -2.3 | -2.4 | 2.0 | 9.2 | · | ·
O=C(O)c1cc(-c2ccc(Cl)s2)nc2ccccc12 | 5.9 | 1.1 | 33.6* | -3.2 | 0.7 | 0.7 | 11.6 | 27.9
CCOC(=O)C1(C)CCN1C(=O)c1cccc(C#N)c1 (centres undefined) | · | -0.6 | 0.0 | · | 0.0 | · | · | ·
CCS(=O)(=O)c1ncc(Cl)c(C(=O)Nc2ccc(S(=O)(=O)N3CCCC(C)C3)cc2)n1 (centres undefined) | · | 13.5 | 41.1* | -0.5 | -4.2 | 1.8 | -40.9 | 19.6
Cc1ccc(C)c(NC(=O)C2CCN(C(=O)c3cccs3)CC2)c1 | · | -3.6 | 17.4 | 0.0 | -0.1 | -5.1 | · | ·
COc1ccc(NS(=O)(=O)c2ccc(-n3cnnn3)cc2)cc1OC | · | -0.9 | 29.4* | 0.4 | 1.5 | -9.0 | 2.8 | -16.8
Cn1c(C(=O)c2ccccc2[N+](=O)[O-])nc2ccccc21 | -2.7 | 3.2 | 1.2 | -1.7 | 0.7 | 5.2 | · | ·
COCCn1c(N2CCN(c3ccc(OC)cc3)CC2)nc2c1c(=O)n(C)c(=O)n2C | -14.0 | 1.7 | -4.6 | 1.3 | -1.1 | 4.5 | · | ·
COc1ccccc1NC(=O)CN(c1ccccc1C)S(C)(=O)=O | · | 5.6 | 4.4 | -2.5 | -0.7 | 18.1 | · | ·
O=C(CC1C(=O)NCCN1CC1CCCCC1)NCc1cccc(F)c1F (centres undefined) | -2.7 | 6.7 | 29.5* | -0.6 | 2.6 | 3.5 | 0.5 | -1.4
CC1=NOC(=O)/C1=C/c1ccc(-c2ccc(Cl)cc2)o1 | 17.2 | -2.7 | 62.9* | -4.8 | -3.0 | 6.0 | 10.8 | 30.9*
COc1ccccc1C(=O)NC(CCSC)C(=O)OCC(=O)N1CCCC1=O (centres undefined) | · | 0.7 | 28.6* | 1.9 | -1.9 | 2.3 | 17.1* | 41.8*
Cc1cc(C(=O)COc2cc(F)ccc2[N+](=O)[O-])c(C)n1C1CC1 | -3.3 | -9.8 | 28.9* | -4.2 | -1.1 | 8.0 | 18.9* | 47.6*
CCOc1ccc2c(ccc(/C=C/c3cc(C)c4cccnc4c3O)[n+]2C)c1 | · | -16.1 | 50.1* | · | 0.9 | -26.8 | -9.1 | 38.2*
CCOC(=O)COc1ccc2c(=O)c(-c3ccccc3)coc2c1 | · | -3.2 | 39.2* | -3.5 | -0.9 | 2.9 | 19.4* | 43.1*
Clc1ccc(CSc2nnc(-c3ccncc3)s2)cc1 | · | 1.3 | 2.6 | -1.7 | 0.1 | 5.4 | · | ·
O=C(COC(=O)c1cnc(Cl)c(Cl)c1)NCc1cccs1 | 6.9 | -3.1 | 36.0* | -2.9 | -1.6 | -4.1 | 21.7* | 34.8*
SMILES | TLR4-MyD88 BLA | NOD2-RIPK2 inh | MC4R antagonist | beta cell repl | MC4R ag barr | TLR9-MyD88 inh | cAMP nonselect | MC4R cAMP antag
O=C(CSc1nnc(COc2ccccc2)o1)N1CCN(c2ccccc2)CC1 | 2.2 | 0.5 | 26.0 | -2.5 | 1.4 | -11.1 | · | ·
CS(=O)(=O)c1nc([N+](=O)[O-])nn1CCCc1ccccc1 | · | 1.5 | 34.5* | -3.9 | -2.1 | -4.0 | 1.7 | 23.6
Cc1ccc(S(=O)(=O)n2cnc3ccccc32)cc1[N+](=O)[O-] | · | -5.2 | 28.9* | 1.6 | 1.4 | 3.1 | -2.0 | -3.2
Cc1cc(-c2ccc(Br)s2)nc(-n2cccc2)n1 | 4.6 | -4.2 | 40.8* | · | -0.5 | 3.5 | 10.4 | -8.1
CCc1nnc(NC(=O)c2nc(S(=O)(=O)Cc3ccccc3)ncc2Cl)s1 | · | 18.4 | 30.4* | -4.7 | -1.1 | 2.8 | 12.3 | 9.1
Cc1ccc(S(=O)(=O)/N=C(/Nc2ccc3[nH]c(=O)[nH]c3c2)c2ccc(F)cc2)cc1 | 2.0 | -7.0 | 3.8 | 3.0 | 0.3 | -2.7 | · | ·
Cc1cc(NS(=O)(=O)c2ccc(NC(=O)CSc3nnc(-c4ccco4)n3N)cc2)nc(C)n1 | 1.3 | -0.8 | -1.1 | 2.8 | -3.1 | -3.7 | · | ·
COC(=O)C(Cc1ccccc1)NC(=O)CCNC(=O)c1ccc(Br)cc1 (centres undefined) | · | -4.5 | 28.6* | 0.0 | 1.5 | -2.1 | -8.7 | -20.2
O=C1NC[C@H](CCCCN2CCN(CCC3CCCCC3)C(=O)C2=O)N(CCc2ccccc2)C1=O | · | -3.7 | · | · | · | · | · | ·
CC(=O)C1=NN(c2ccccc2)C(c2ccc3c(c2)OCO3)N1c1ccc(N2CCOCC2)cc1 (centres undefined) | -6.2 | 6.7 | 2.7 | -0.7 | 1.0 | 0.1 | · | ·
O=C(CNc1ccc(F)cc1)N/N=C1\CCCc2ccccc21 | 12.3 | 0.3 | 29.9* | 0.1 | -0.9 | -4.4 | 1.1 | 5.7
COC(=O)c1ccccc1NC(=S)NC(=O)COc1ccc(C(C)C)cc1 | -0.2 | -5.6 | 1.0 | -0.8 | 1.5 | 8.1 | · | ·
COc1cccc(Nc2nc(-c3cccs3)nc3ccccc23)c1 | -6.3 | -4.2 | 31.7* | -5.4 | -1.2 | 0.6 | 7.9 | 16.6
Cc1cc(C)c2c(N)c(C(=O)Nc3ccccc3F)sc2n1 | · | 0.6 | 0.3 | -0.6 | -0.4 | -2.2 | · | ·
OC(c1cc(F)cc(Cl)c1)c1ncc(-c2cccc(C(F)(F)F)c2)[nH]1 (centres undefined) | · | 0.8 | -18.4 | · | 0.1 | · | · | ·
